Source: ChEMBL document CHEMBL4325910, “Design and synthesis of rosiglitazone-ferulic acid-nitric oxide donor trihybrids for improving glucose tolerance” (Eur J Med Chem, 2019)
Calls of active or inactive are those of the source. No cut-off for these calls is given here.

Key:
hERG (KCNH2) [1] = biological target: T1, hERG (KCNH2) (Homo sapiens, UniProt Q12809); assay: Inhibition of human ERG expressed in CHO cells at 20 uM by patch clamp assay relative to control; format: cell-based; details: CHO cells that express hERG
T1 sequence (Q12809 whole entry): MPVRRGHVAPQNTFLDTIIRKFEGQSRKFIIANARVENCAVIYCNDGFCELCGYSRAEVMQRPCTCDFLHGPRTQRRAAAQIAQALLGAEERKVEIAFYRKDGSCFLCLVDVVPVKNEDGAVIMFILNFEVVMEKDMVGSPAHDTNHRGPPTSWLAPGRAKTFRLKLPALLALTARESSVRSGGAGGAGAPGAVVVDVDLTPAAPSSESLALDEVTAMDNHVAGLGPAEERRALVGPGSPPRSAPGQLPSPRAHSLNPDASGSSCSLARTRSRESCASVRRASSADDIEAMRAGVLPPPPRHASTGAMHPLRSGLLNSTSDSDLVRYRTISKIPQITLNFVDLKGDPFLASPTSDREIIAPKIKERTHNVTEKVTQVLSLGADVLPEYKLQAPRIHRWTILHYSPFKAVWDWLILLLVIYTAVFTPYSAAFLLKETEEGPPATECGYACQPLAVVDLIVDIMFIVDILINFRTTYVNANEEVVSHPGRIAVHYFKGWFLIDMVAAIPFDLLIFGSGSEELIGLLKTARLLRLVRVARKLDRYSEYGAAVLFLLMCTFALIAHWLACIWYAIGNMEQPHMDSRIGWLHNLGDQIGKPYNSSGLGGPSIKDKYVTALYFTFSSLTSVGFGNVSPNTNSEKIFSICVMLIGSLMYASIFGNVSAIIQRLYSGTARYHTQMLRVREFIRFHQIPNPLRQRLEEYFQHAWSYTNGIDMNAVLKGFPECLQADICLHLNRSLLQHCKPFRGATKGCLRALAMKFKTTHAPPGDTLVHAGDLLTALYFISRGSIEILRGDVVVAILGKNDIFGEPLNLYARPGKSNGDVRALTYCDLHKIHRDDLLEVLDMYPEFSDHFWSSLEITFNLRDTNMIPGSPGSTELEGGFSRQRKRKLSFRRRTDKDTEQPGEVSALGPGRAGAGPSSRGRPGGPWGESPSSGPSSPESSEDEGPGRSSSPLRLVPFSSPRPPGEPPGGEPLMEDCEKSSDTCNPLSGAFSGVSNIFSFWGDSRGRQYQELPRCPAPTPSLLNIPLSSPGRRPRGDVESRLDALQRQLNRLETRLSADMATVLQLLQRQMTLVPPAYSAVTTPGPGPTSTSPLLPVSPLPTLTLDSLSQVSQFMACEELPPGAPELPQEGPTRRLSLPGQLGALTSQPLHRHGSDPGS

Aquaporin-2 [2] = biological target: T2, Aquaporin-2 (Homo sapiens, UniProt P41181); assay: Induction of membrane translocation of biotinylated human AQP2 expressed in rat IMCD cells at 10 to 50 uM after 30 mins by FITC-staining based confocal fluorescence microscopic analysis; format: cell-based; details: 0.5 h
T2 sequence (P41181 whole entry): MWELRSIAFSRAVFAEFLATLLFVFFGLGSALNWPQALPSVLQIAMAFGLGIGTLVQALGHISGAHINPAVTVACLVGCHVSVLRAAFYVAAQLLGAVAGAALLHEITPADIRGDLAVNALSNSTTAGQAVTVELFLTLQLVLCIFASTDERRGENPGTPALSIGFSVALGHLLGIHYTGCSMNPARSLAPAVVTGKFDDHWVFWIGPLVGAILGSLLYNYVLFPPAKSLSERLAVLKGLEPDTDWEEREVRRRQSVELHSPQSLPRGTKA
Method in brief: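 Primary SD rat IMCD cells, day 5, were transfected with a human AQP2 plasmid (5 h, serum-free) and cultured 48 h. They were treated for 30 min, with 0.1% DMSO as vehicle and forskolin 100 μM as reference. Cells were fixed in paraformaldehyde, permeabilized with Triton X-100 and quenched with H2O2/methanol. They were stained with FITC-anti-AQP2 and imaged by confocal microscopy.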

Aquaporin-2 [3] = biological target: T2, Aquaporin-2; assay: Induction of membrane translocation of biotinylated human AQP2 expressed in rat IMCD cells at 10 to 50 uM after 30 mins by Western blot analysis; format: cell-based; details: 0.5 h
Method in brief: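 Human AQP2-transfected primary rat IMCD cells were treated for 30 min. Surface proteins were biotinylated with sulfo-NHS-LC-biotin (3 mg/mL, 60 min, 4 °C), then cells lysed in 1% NP-40 and pulled down overnight on streptavidin beads. Biotinylated and total AQP2 (30 μg/lane) were blotted with anti-AQP2 and quantified by densitometry as the biotinylated/total ratio. Three experiments, mean ± SD.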

3T3-L1 [4] = assay: Induction of insulin-stimulated 2-NBDG uptake in TNF-alpha-induced insulin resistant mouse 3T3L1 cells at 10 uM preincubated for 48 hrs followed by 2-NBDG addition measured after 30 mins in presence of insulin by fluorescence assay; format: functional, cell-based
Method in brief: (§1)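 Day-8 differentiated 3T3-L1 adipocytes received TNF-α (4 ng/mL) daily for 4 days. They were pretreated in triplicate for 48 h (C-PTIO 20 μM where indicated), then given 100 μM 2-NBDG at 37 °C for 30 min in the dark, with or without insulin. After KRP washes, fluorescence was read at Ex/Em 485/515 nm. Three experiments, mean ± SD.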

L02 = assay: Inhibition of cellular glucose output in dexamethasone-induced insulin resistant human L02 cells assessed as insulin-stimulated glucose uptake at 10 uM preincubated for 24 hrs followed by insulin stimulation measured after 24 hrs by glucose oxidase method (reference value: 4.5 +/- 0.7%); format: functional; design: scale not given: the % may be the effect or the level left
3T3-L1 [5] = assay: Induction of adipogenesis in mouse 3T3L1 preadipocytes assessed as increase in intracellular triglyceride level at 10 uM treated every other day up to day 14 by AdipoRed staining based confocal microscopic method; format: functional, cell-based
Method in brief: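 3T3-L1 preadipocytes were grown to confluence plus 48 h. Differentiation was induced with 1.0 μM dexamethasone, 0.5 mM IBMX and 1.0 μg/mL insulin for 48 h, then insulin alone. Compound or 0.1% DMSO was added every other day to day 14. Cells were washed in KRP, stained with AdipoRed for 15 min in the dark, imaged confocally and read at Ex/Em 485/572 nm.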

Platelet [6] = assay: Antiplatelet activity in platelet rich plasma (unknown origin) assessed as inhibition of ADP-induced platelet aggregation; format: functional, cell-based
3T3-L1 [7] = assay: Induction of insulin-stimulated 2-NBDG uptake in TNF-alpha-induced insulin resistant mouse 3T3L1 cells preincubated for 48 hrs followed by 2-NBDG addition measured after 30 mins in presence of insulin by fluorescence assay; format: functional, cell-based; method in brief: as §1
Platelet [8] = assay: Antiplatelet activity in platelet rich plasma (unknown origin) assessed as inhibition of arachidonic acid-induced platelet aggregation; format: functional, cell-based
[9] = Toxicity in spontaneous db/db BKS.Cg-Dock7m +/+ Leprdb/J mouse assessed as body weight gain at 27 umol/kg, po administered as daily dose via gavage treated for 18 days measured post last dose (reference value: 5.6 +/- 2.1 g); format: organism-based; details: in vivo, 432 h
hERG (KCNH2) [10] = biological target: T1, hERG (KCNH2); assay: Inhibition of human ERG expressed in CHO cells at 2.5 uM by patch clamp assay relative to control; format: cell-based; details: CHO cells that express hERG
hERG (KCNH2) [11] = biological target: T1, hERG (KCNH2); assay: Inhibition of human ERG expressed in CHO cells at 40 uM by patch clamp assay relative to control; format: cell-based; details: CHO cells that express hERG
hERG (KCNH2) [12] = biological target: T1, hERG (KCNH2); assay: Inhibition of human ERG expressed in CHO cells at 1.25 uM by patch clamp assay relative to control; format: cell-based; details: CHO cells that express hERG
[13] = biological target: Voltage-gated inwardly rectifying potassium channel KCNH2 (Homo sapiens, UniProt Q12809); assay: Inhibition of human ERG expressed in CHO cells by patch clamp assay; format: cell-based
Chain of Voltage-gated inwardly rectifying potassium channel KCNH2 (Q12809 whole entry): as the sequence (Q12809 whole entry) above

hERG (KCNH2) [14] = biological target: T1, hERG (KCNH2); assay: Inhibition of human ERG expressed in CHO cells at 10 uM by patch clamp assay relative to control; format: cell-based; details: CHO cells that express hERG
hERG (KCNH2) [15] = biological target: T1, hERG (KCNH2); assay: Inhibition of human ERG expressed in CHO cells at 5 uM by patch clamp assay relative to control; format: cell-based; details: CHO cells that express hERG
[16] = Toxicity in po dosed ICR mouse administered as single dose via gavage treated on day 1 and measured daily up to 14 days; format: organism-based; details: in vivo
Method in brief: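 Mice of both sexes, 7 weeks old, were randomized and given one oral gavage dose on day 1. Dose levels were 500, 1000, 2000, 3000, 4000 or 5000 mg/kg, or 2000, 4000 and 5000 mg/kg, with n = 10 per group. Behaviour, health and mortality were checked daily for 14 days, and total deaths were counted on day 14. LD50 was calculated with 95% confidence limits.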

3T3-L1 [17] = assay: Induction of nitric oxide production in TNF-alpha-induced insulin resistant mouse 3T3L1 cells at 3 to 10 uM after 0.5 to 6 hrs by DAF-FM-2DA dye based fluorescence assay; format: functional, cell-based
Method in brief: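 Insulin-resistant 3T3-L1 adipocytes (TNF-α 4 ng/mL, 4 days) were treated for varying times, with or without 20 μM C-PTIO. Vehicle was DMSO 0.1% or NaOH 10 μM. Cells were washed in KRP, loaded with 10 μM DAF-FM-2DA in pH 7.4 PBS at 37 °C for 30 min, and read at Ex/Em 485/515 nm. Three experiments.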

[18] = Metabolic stability in human liver microsomes measured immediately after compound addition in presence of NADPH by HPLC analysis; format: ADME, Microsome; details: read-out: Stability
Method in brief: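 Compound (100 mM DMSO stock) was added in triplicate to 0.1 M phosphate buffer pH 7.4 with 3.3 mM MgCl2 and human liver microsomes, then preincubated 5 min at 37 °C. NADPH (1.3 mM stock) was added and incubation continued 0, 0.5, 1, 2 or 6 h. Acetonitrile quench, then HPLC at 254 nm.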

Compound	inhibition at 20 µM (hERG (KCNH2) [1]) [%]	Activity (Aquaporin-2 [2])	Activity (Aquaporin-2 [3])	Activity (3T3-L1 [4])	Activity (L02) [%]	Activity (3T3-L1 [5])	IC50 (Platelet [6]) [µM]	EC50 (3T3-L1 [7]) [µM]	IC50 (Platelet [8]) [µM]	Activity [9] [g]	inhibition at 2.5 µM (hERG (KCNH2) [10]) [%]	inhibition at 40 µM (hERG (KCNH2) [11]) [%]	inhibition at 1.25 µM (hERG (KCNH2) [12]) [%]	IC50 [13] [µM]	inhibition at 10 µM (hERG (KCNH2) [14]) [%]	inhibition at 5 µM (hERG (KCNH2) [15]) [%]	LD50 at 336 h [16] [mg/kg]	Activity (3T3-L1 [17])	remaining at 0 h [18] [%]
CN(CCOc1ccc(CC2SC(=O)NC2=O)cc1)c1ccccn1 (stereo unspecified) [ROSIGLITAZONE]	42.5	Active	Active	Active	11.8	Active	5700	1.72	6400	6.6	17.3	57.9	9.38	29.5	30.1	23.3	2580		
CCN(CC)/[N+]([O-])=N/OCOC(=O)/C=C/c1ccc(OC(=O)OCN2C(=O)SC(Cc3ccc(OCCN(C)c4ccccn4)cc3)C2=O)c(OC)c1 (stereo unspecified)	26.2	Not Active	Not Active	Active	47.8	Active	2100	1.08	700	3.4	10.8	39.5	9.06	> 40	18	14.5	> 5000	Active	100
